Key:
[1] = tested on: CCRF-CEM; experiment: Concentration required to kill 50% of CEM cells; type: functional, cell-based; details: Homo sapiens
Summary of the method: (§1)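 Uninfected PHA-stimulated PBMCs or CEM cells plated at 2.5 × 10^5 cells/well with diluted drug. Incubated 6 days at 37 °C, 10% CO2. XTT/PMS added and incubated 4 h at 37 °C. Absorbance read at 450 nm, 630 nm reference.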

[2] = species on record: Homo sapiens; experiment: Concentration required to kill 50% of PBMCs; type: functional, organism-based; summary of the method: as §1
[3] = species on record: Homo sapiens; experiment: Effective concentration of required to inhibit the replication of HIV-1 BY 50% in PMBCs from donor 1; type: functional, organism-based
[4] = species on record: Homo sapiens; experiment: Effective concentration of required to inhibit the replication of HIV-1 BY 50% in PMBCs from donor 2; type: functional, organism-based
[5] = species on record: Homo sapiens; experiment: (§2) Intracellular of AZT-TP concentrations in LAI/HIV-1 infected PMBCs was determined at a conc of 10 uM); type: functional, organism-based
Summary of the method: (§3)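 PHA-stimulated, LAI/HIV-1-infected PBMCs (donor 2) at 10^6 cells/mL, triplicate, given 10 µM compound ± 50 µM thymidine for 18 h at 37 °C. Cells washed, extracted in 60% methanol overnight at −20 °C, dried and reconstituted. AZT-TP quantified by inhibition of recombinant HIV-1 RT (poly(rA)-oligo(dT), 3H-TTP, 2 h at 37 °C) relative to AZT-TP standards; pmol/10^6 cells.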

[6] = Inhibition of AZT-MP production by cell free extracts of CEM cells; type: functional, Homo sapiens, CCRF-CEM; design: unit not given here
Summary of the method: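 CEM cells (1.5 × 10^8) sonicated in 1 mL 20 mM Tris-HCl, 500 mM NaCl, pH 7.5. Lysate incubated with phosphoramidate and carbamate, each added from 10 mM stock, for 45 min at 37 °C, then stopped with methanol. AZT-MP quantified by RP-HPLC-RIA against a no-carbamate control. Mean of two experiments.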

[7] = species on record: Homo sapiens; experiment: Concentration required to kill 50% of PBMCs cells; type: functional, cell-based; details: PBMC; summary of the method: as §1
[8] = species on record: Homo sapiens; experiment: Effective concentration to inhibit HIV-1 replication by 50% in PMBCs cells from donor 1; type: functional, cell-based
[9] = species on record: Homo sapiens; experiment: Effective concentration required to inhibit the replication of HIV-1 by 50% in PMBCs in the absence of thymidine; type: functional, organism-based
[10] = species on record: Homo sapiens; experiment: Effective concentration to inhibit HIV-1 replication by 50% in PMBCs cells from donor 2; type: functional, cell-based
Summary of the method: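 Ficoll-isolated human PBMCs, PHA-stimulated, grown in RPMI 1640 with 10% heat-inactivated FBS, penicillin/streptomycin and IL-2 (10 U/mL) at 37 °C. Cells were infected with LAI/HIV-1, and compounds in ddH2O were added to duplicate or triplicate cultures. After 6 days, supernatant viral RT activity was measured.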

[11] = tested on: U1; experiment: Antiviral activity was determined in chronically infected U1 cell line with HIV-1; type: functional, cell-based; details: Homo sapiens
Summary of the method: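 HIV-1 chronically infected U1 cells (1.5 × 10^5 cells/well) in RPMI 1640 with 10% FBS and 10 ng/mL TNF-α. Compound in ddH2O added to duplicate cultures. Incubated 48 h at 37 °C, 5% CO2. Supernatant p24gag measured by ELISA; XTT assay run on the remaining culture.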

[12] = tested on: CCRF-CEM; experiment: Effective concentration to inhibit HIV-1 replication by 50% in CEM cells; type: functional, cell-based; details: Homo sapiens
Summary of the method: (§4)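 PHA-stimulated CEM cells infected 3 h at 37 °C with LAI/HIV-1 (10 000 DPM RT activity/10^6 cells), then washed. Resuspended at 2.5 × 10^5 cells/mL in medium with 10 U/mL IL-2. Drugs in ddH2O added to duplicate or triplicate cultures. Held 6 days at 37 °C; supernatant p24 measured by ELISA.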

[13] = species on record: Homo sapiens; experiment: Effective concentration required to inhibit the replication of HIV-1 with no pretreatment of activated PBMCs; type: functional, organism-based
Summary of the method: (§5)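 Uninfected PHA-stimulated PBMCs (2.5 × 10^5 cells/mL) given compound in ddH2O in triplicate for 2 h at 37 °C, then LAI/HIV-1 (5000 DPM/10^6 cells) added. In parallel cultures, cells were infected 3 h first and then treated. After 6 days at 37 °C, supernatant RT activity measured.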

[14] = species on record: Homo sapiens; experiment: Effective concentration required to inhibit the replication of HIV-1 by 50% in PMBCs in the presence of thymidine; type: functional, organism-based
[15] = species on record: Homo sapiens; experiment: Effective concentration required to inhibit the replication of HIV-1 with 2 hr pretreatment of activated PBMCs; type: functional, organism-based; summary of the method: as §5
[16] = tested on: Human immunodeficiency virus 1; experiment: Concentration required to inhibit HIV-1 replication by 50% in activated PBMCs
[17] = tested on: Human immunodeficiency virus 1; experiment: Concentration required to inhibit the production of proviral DNA in unactivated PBMCs
[18] = species on record: Homo sapiens; experiment: as §2; type: functional, organism-based; summary of the method: as §3; remark: listed apart in the source
[19] = tested on: CCRF-CEM; experiment: Effective concentration of required to inhibit the replication of HIV-1 BY 50% in CEM cells; type: functional, cell-based; details: Homo sapiens; summary of the method: as §4
[20] = species on record: Homo sapiens; experiment: Effective concentration required to inhibit the replication of HIV-1 in activated PBMCs; type: functional, organism-based
Summary of the method: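 PBMCs held 2 days either resting (no PHA, no IL-2) or with 10 μg/mL PHA, then IL-2 10 U/mL. Nonadherent cells infected with LAI/HIV-1 (5000 DPM/10^6 cells) for 3 h and washed. Plated at 2.5 × 10^5 cells/mL, compounds added in triplicate, 6 days at 37 °C. Supernatant RT activity measured; proviral gag DNA by PCR normalised to IFN-β1.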

[21] = species on record: Homo sapiens; experiment: Inhibition of Phosphoramidase activity with AZT L-amino acid carbamates; type: functional; details: concentration not given here
Summary of the method: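 CEM cells (1.5 × 10^8) sonicated in 1 mL 20 mM Tris-HCl, 500 mM NaCl, pH 7.5. Whole lysate incubated 45 min at 37 °C with phosphoramidate (from 10 mM water stock) and carbamate (from 10 mM DMSO stock), then stopped with methanol. AZT-MP quantified by RP-HPLC-RIA against a no-carbamate control. Mean of two experiments.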

For `CNC(=O)[C@@H](Cc1c[nH]c2ccccc12)NP(=O)(O)OC[C@H]1O[C@@H](n2cc(C)c(=O)[nH]c2=O)C[C@@H]1N=[N+]=[N-]`, the IC50 [1] was > 100 µM, the IC50 [2] was > 100 µM and the EC50 [3] was 400 nM. It also gave an EC50 [4] of 180 nM.

In the case of `CNC(=O)[C@H](Cc1c[nH]c2ccccc12)NP(=O)(O)OC[C@H]1O[C@@H](n2cc(C)c(=O)[nH]c2=O)C[C@@H]1N=[N+]=[N-]`, the IC50 [1] is reported as > 100 µM, the IC50 [2] is reported as > 100 µM and the EC50 [3] is reported as 700 nM. For the same compound, the EC50 [4] was 1800 nM.

In the case of `COC(=O)[C@H](Cc1c[nH]c2ccccc12)NP(=O)(O)OC[C@H]1O[C@@H](n2cc(C)c(=O)[nH]c2=O)C[C@@H]1N=[N+]=[N-]`, the Concentration (pM (10e6*cells)-1) [5] is reported as 0.01, the Activity [6] is reported as 6.39 and the IC50 [7] is reported as > 100 µM. It also gave an EC50 [8] of 2000 nM, an EC50 [9] of 350 nM and an EC50 [10] of 350 nM. For the same compound, the EC50 [11] was 40 µM, the EC50 [12] was 4 nM and the EC50 [13] was 350 nM. The EC50 [14] was 30 µM, the EC50 [15] was < 10 nM and the IC50 [1] was > 100 µM. It also gave an EC50 [16] of 350 nM, an IC100 [17] of 0.1 µM and a Concentration (pM (10e6*cells)-1) [18] of 0.22.

With `COC(=O)[C@H](Cc1ccccc1)NP(=O)(O)OC[C@H]1O[C@@H](n2cc(C)c(=O)[nH]c2=O)C[C@@H]1N=[N+]=[N-]` the Activity [6] was 6.3, the EC50 [19] was < 1 nM and the EC50 [9] was 15000 nM. The EC50 [11] was 25 µM, the EC50 [13] was 15000 nM and the EC50 [14] was > 100 µM. For the same compound, the EC50 [15] was 1000 nM, the IC50 [1] was > 100 µM and the IC50 [2] was > 100 µM. For the same compound, the EC50 [20] was > 100 µM, the IC100 [17] was >100 µM and the EC50 [3] was 30000 nM. For the same compound, the EC50 [4] was 15000 nM.

With `COC(=O)[C@@H](Cc1ccccc1)NP(=O)(O)OC[C@H]1O[C@@H](n2cc(C)c(=O)[nH]c2=O)C[C@@H]1N=[N+]=[N-]` the IC50 [1] was > 100 µM, the IC50 [2] was > 100 µM and the EC50 [3] was 89 nM. For the same compound, the EC50 [4] was 80 nM.

With `COC(=O)[C@H](Cc1ccccc1)NC(=O)OC[C@H]1O[C@@H](n2cc(C)c(=O)[nH]c2=O)C[C@@H]1N=[N+]=[N-].COC(=O)[C@H](Cc1ccccc1)NP(=O)(O)OC[C@H]1O[C@@H](n2cc(C)c(=O)[nH]c2=O)C[C@@H]1N=[N+]=[N-]` the inhibition [21] was 99.6%.

In the case of `COC(=O)[C@H](CC(C)C)NP(=O)(O)OC[C@H]1O[C@@H](n2cc(C)c(=O)[nH]c2=O)C[C@@H]1N=[N+]=[N-]`, the IC50 [1] is reported as > 100 µM, the IC50 [2] is reported as > 100 µM and the EC50 [3] is reported as 1300 nM. For the same compound, the EC50 [4] was 1000 nM.

For `Cc1cn([C@H]2C[C@H](N=[N+]=[N-])[C@@H](CO)O2)c(=O)[nH]c1=O` [ZIDOVUDINE], the Concentration (pM (10e6*cells)-1) [5] was 0.69, the EC50 [19] was < 1 nM and the EC50 [9] was 7 nM. It also gave an EC50 [11] of 25 µM, an EC50 [13] of 10 nM and an EC50 [14] of 0.3 µM. The EC50 [15] was 15 nM, the EC50 [16] was 10 nM and the IC50 [2] was > 100 µM. The IC100 [17] was 0.01 µM, the EC50 [3] was 6 nM and the EC50 [4] was 7 nM. For the same compound, the Concentration (pM (10e6*cells)-1) [18] was 1.37.
